Assay results reported in ChEMBL document CHEMBL3627613, “4-Aminoquinoline derivatives as novel Mycobacterium tuberculosis GyrB inhibitors: Structural optimization, synthesis and biological evaluation” (Eur J Med Chem, 2015).
In brackets after ≈: the same amount, converted by molar mass.

Tests used:
[1] = system: Mycobacterium tuberculosis; assay: Antimycobacterial activity against Mycobacterium tuberculosis H37Rv assessed as growth inhibition incubated for 7 days by microplate alamar blue assay; type: functional; conditions: 168 h
In short: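 M. tuberculosis H37Rv inoculum from fresh LJ medium, resuspended in 7H9 broth (0.1% casitone, 0.5% glycerol, OADC), set to McFarland No. 1 and diluted 1:20. Two-fold serial compound dilutions in 7H9-S, with growth and sterile controls. Incubated 7 days at 37 °C, then alamar blue overnight. MIC is the lowest concentration preventing the blue-to-pink colour change.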

DNA gyrase subunit B = DNA gyrase subunit B (Mycobacterium smegmatis, UniProt P0C559); assay: Inhibition of Mycobacterium smegmatis DNA gyrase B expressed in Escherichia coli BL21 (DE3) pLysS cells assessed as reduction in ATPase activity incubated for 100 mins by inorganic phosphate detection assay; design: species or system Mycolicibacterium smegmatis
Sequence of DNA gyrase subunit B (P0C559 whole entry): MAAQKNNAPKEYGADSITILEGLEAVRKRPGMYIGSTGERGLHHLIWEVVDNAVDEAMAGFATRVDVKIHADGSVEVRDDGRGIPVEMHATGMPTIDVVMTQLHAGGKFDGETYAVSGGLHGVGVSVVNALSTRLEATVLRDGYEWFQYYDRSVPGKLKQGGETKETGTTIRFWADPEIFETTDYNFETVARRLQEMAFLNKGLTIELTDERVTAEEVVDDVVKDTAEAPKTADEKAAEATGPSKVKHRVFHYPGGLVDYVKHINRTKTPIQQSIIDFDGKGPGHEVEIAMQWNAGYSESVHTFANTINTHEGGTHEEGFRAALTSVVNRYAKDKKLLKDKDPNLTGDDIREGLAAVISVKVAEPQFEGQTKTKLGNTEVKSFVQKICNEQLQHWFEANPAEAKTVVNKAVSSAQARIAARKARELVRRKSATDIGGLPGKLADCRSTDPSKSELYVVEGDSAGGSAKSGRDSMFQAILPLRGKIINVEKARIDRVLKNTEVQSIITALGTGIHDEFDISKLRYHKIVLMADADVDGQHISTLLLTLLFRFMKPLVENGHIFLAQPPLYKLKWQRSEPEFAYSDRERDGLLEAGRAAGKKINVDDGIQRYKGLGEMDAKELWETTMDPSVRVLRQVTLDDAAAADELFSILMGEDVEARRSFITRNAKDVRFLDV

[2] = Cytotoxicity against mouse RAW264.7 cells assessed as inhibition of cell viability at 50 uM incubated for 48 hrs at 37 degC by MTT assay relative to control; type: cell-based; conditions: read-out: INH
In short: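 RAW 264.7 mouse macrophages, 5×10^5 cells per well, exposed to compound for 48 h at 37 °C under 5% CO2. MTT added 4 h before the end. Formazan dissolved in DMSO and absorbance read at 560 nm against blank. Triplicates, run twice.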

[3] = biological target: DNA gyrase subunit A/DNA gyrase subunit B (Mycobacterium tuberculosis (strain ATCC 25618 / H37Rv), UniProt P9WG45+P9WG47); assay: Inhibition of DNA gyrase GyrA/GyrB in Mycobacterium tuberculosis incubated for 30 mins assessed as reduction in supercoiling of relaxed relaxed pBR322 DNA by ethidium bromide staining based agarose gel electrophoresis method
Sequence of DNA gyrase subunit A/DNA gyrase subunit B (P9WG45 whole entry): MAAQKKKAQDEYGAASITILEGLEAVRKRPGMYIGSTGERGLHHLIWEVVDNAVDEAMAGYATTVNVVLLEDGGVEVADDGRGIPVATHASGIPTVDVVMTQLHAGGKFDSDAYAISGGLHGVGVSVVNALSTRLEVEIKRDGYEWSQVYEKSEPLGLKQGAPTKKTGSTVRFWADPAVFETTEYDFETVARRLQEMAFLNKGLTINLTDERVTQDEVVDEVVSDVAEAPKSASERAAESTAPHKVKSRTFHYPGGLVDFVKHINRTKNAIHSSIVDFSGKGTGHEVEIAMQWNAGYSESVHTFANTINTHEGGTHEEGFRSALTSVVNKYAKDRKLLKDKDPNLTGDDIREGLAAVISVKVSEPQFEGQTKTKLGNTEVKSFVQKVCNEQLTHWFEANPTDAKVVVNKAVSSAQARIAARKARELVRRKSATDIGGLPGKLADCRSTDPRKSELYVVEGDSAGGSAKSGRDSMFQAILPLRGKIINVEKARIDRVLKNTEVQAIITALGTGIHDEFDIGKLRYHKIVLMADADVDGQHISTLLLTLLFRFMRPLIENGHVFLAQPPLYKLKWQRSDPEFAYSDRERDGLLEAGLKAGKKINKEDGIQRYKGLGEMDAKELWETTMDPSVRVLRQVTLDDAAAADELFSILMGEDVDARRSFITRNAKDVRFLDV
Sequence of DNA gyrase subunit A/DNA gyrase subunit B (P9WG47 whole entry): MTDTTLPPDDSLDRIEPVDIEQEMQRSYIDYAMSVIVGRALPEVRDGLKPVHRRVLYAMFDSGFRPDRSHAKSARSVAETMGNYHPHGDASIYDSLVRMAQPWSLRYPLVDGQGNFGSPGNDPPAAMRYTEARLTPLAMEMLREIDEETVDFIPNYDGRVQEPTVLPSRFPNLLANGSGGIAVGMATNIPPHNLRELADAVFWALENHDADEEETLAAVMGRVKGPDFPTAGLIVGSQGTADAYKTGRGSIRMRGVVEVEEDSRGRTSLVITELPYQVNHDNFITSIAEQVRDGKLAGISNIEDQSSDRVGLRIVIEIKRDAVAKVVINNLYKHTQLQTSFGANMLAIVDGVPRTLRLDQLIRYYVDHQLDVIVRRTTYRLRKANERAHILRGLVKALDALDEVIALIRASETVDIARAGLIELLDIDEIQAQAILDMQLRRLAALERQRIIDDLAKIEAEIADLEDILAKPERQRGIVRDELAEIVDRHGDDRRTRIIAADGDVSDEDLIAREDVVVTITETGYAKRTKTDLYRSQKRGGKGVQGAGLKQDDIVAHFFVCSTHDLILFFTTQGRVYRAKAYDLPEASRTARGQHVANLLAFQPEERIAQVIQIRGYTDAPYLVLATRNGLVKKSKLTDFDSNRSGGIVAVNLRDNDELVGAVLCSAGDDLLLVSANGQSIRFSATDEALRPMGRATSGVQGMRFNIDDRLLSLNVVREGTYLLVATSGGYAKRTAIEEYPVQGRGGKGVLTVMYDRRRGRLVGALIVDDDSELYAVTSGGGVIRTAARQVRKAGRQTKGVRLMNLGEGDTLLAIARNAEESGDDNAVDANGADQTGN

Row | SMILES | MIC [1] | IC50 (DNA gyrase subunit B) | cytotoxicity at 48 h, 50 µM [2] | IC50 [3]
1 | CCOC(=O)c1cnc2ccc(C(F)(F)F)cc2c1Nc1ccc(NCCCN2CCOCC2)cc1 | 49.8 µM (≈ 25 µg/mL) | 6.62 µM | 20.2% | 3.12 µM
2 | CCOC(=O)c1cnc2ccc(C(F)(F)F)cc2c1Nc1ccc(OCCCN2CCN(CC)CC2)cc1 | 2.94 µM (≈ 1.56 µg/mL) | 0.97 µM | 27.3% | 0.69 µM
3 | CCOC(=O)c1cnc2ccc(F)cc2c1Nc1ccc(OCCCN2CCOCC2)cc1 | 21.7 µM (≈ 9.85 µg/mL) | 16.9 µM | 44.1% | 7.63 µM
4 | CCN1CCN(CCCOc2ccc(Nc3c(C(=O)NN)cnc4ccc(C(F)(F)F)cc34)cc2)CC1 | 11.5 µM (≈ 5.95 µg/mL) | 11.9 µM | 20.1% | 9.33 µM
5 | CCN1CCN(CCCOc2ccc(Nc3c(C(=O)O)cnc4ccc(C(F)(F)F)cc34)cc2)CC1 | 19.8 µM (≈ 9.93 µg/mL) | 7.91 µM | 13.4% | 3.54 µM
6 | CCOC(=O)c1cnc2ccc(OC)cc2c1Nc1ccc(NCCCN2CCOCC2)cc1 | 23.4 µM (≈ 10.9 µg/mL) | 22.3 µM | 19.3% | 9.32 µM
7 | NNC(=O)c1cnc2ccc(F)cc2c1Nc1ccc(NCCCN2CCOCC2)cc1 | 23.6 µM (≈ 10.3 µg/mL) | 18.7 µM | 29.1% | 10.6 µM
8 | CCOC(=O)c1cnc2ccc(OC)cc2c1Nc1ccc(OCCCN2CCOCC2)cc1 | 13.3 µM (≈ 6.22 µg/mL) | 14.9 µM | 21.2% | 13.3 µM
9 | COc1ccc2ncc(C(=O)O)c(Nc3ccc(NCCCN4CCOCC4)cc3)c2c1 | 28.6 µM (≈ 12.5 µg/mL) | 38.9 µM | 16.1% | 12.6 µM
10 | NNC(=O)c1cnc2ccc(C(F)(F)F)cc2c1Nc1ccc(OCCCN2CCOCC2)cc1 | 36.4 µM (≈ 17.8 µg/mL) | 38.7 µM | 0.07% | 19.9 µM
11 | CCN1CCN(CCCOc2ccc(Nc3c(C(=O)O)cnc4ccccc34)cc2)CC1 | 27.2 µM (≈ 11.8 µg/mL) | 21.7 µM | 13.4% | 10.2 µM
12 | COc1c(N2C[C@@H]3CCCN[C@@H]3C2)c(F)cc2c(=O)c(C(=O)O)cn(C3CC3)c12 [MOXIFLOXACIN] | 1.26 µM (≈ 0.506 µg/mL) | > 50 µM | – | –
13 | CCOC(=O)c1cnc2ccc(OC)cc2c1Nc1ccc(OCCCN2CCN(CC)CC2)cc1 | 11.6 µM (≈ 5.7 µg/mL) | 15.9 µM | 21.6% | 6.85 µM
14 | CCN1CCN(CCCNc2ccc(Nc3c(C(=O)NN)cnc4ccc(C(F)(F)F)cc34)cc2)CC1 | 30 µM (≈ 15.5 µg/mL) | 26.3 µM | 1.59% | 11 µM
15 | CCN1CCN(CCCOc2ccc(Nc3c(C(=O)O)cnc4ccc(F)cc34)cc2)CC1 | 6.91 µM (≈ 3.13 µg/mL) | 6.82 µM | 24.2% | 5.96 µM
16 | NNC(=O)c1ccncc1 [ISONIAZID] | 0.66 µM (≈ 0.0905 µg/mL) | – | – | –
17 | CO[C@H]1/C=C/O[C@@]2(C)Oc3c(C)c(O)c4c(O)c(c(/C=N/N5CCN(C)CC5)c(O)c4c3C2=O)NC(=O)/C(C)=C\C=C\[C@H](C)[C@H](O)[C@@H](C)[C@@H](O)[C@@H](C)[C@H](OC(C)=O)[C@@H]1C [RIFAMPIN] | 0.23 µM (≈ 0.189 µg/mL) | – | – | –
18 | NNC(=O)c1cnc2ccc(F)cc2c1Nc1ccc(OCCCN2CCOCC2)cc1 | 28.4 µM (≈ 12.5 µg/mL) | 20.9 µM | 13.7% | 21.4 µM
19 | CCN1CCN(CCCOc2ccc(Nc3c(C(=O)NN)cnc4ccc(F)cc34)cc2)CC1 | 3.34 µM (≈ 1.56 µg/mL) | 2.92 µM | 11.9% | 2.96 µM
20 | COc1ccc2ncc(C(=O)O)c(Nc3ccc(OCCCN4CCOCC4)cc3)c2c1 | 57.1 µM (≈ 25 µg/mL) | 20.6 µM | 11.4% | 12.9 µM

Row | SMILES | MIC [1] | IC50 (DNA gyrase subunit B) | cytotoxicity at 48 h, 50 µM [2] | IC50 [3]
21 | CCOC(=O)c1cnc2ccccc2c1Nc1ccc(OCCCN2CCN(CC)CC2)cc1 | 13.5 µM (≈ 6.25 µg/mL) | > 50 µM | 21.4% | 23.9 µM
22 | CCOC(=O)c1cnc2ccc(F)cc2c1Nc1ccc(NCCCN2CCN(CC)CC2)cc1 | 13 µM (≈ 6.25 µg/mL) | 16.9 µM | 20.2% | 7.99 µM
23 | CCN1CCN(CCCNc2ccc(Nc3c(C(=O)O)cnc4ccccc34)cc2)CC1 | 11.8 µM (≈ 5.12 µg/mL) | 11.3 µM | 32.3% | 5.88 µM
24 | O=C(O)c1cnc2ccc(F)cc2c1Nc1ccc(OCCCN2CCOCC2)cc1 | 14.7 µM (≈ 6.25 µg/mL) | 31.3 µM | 10.8% | 16.9 µM
25 | CCN1CCN(CCCNc2ccc(Nc3c(C(=O)NN)cnc4ccccc34)cc2)CC1 | 13.5 µM (≈ 6.04 µg/mL) | 10.8 µM | 3.36% | 9.42 µM
26 | CCOC(=O)c1cnc2ccc(OC)cc2c1Nc1ccc(NCCCN2CCN(CC)CC2)cc1 | 25.4 µM (≈ 12.5 µg/mL) | 9.55 µM | 21.4% | 8.52 µM
27 | CCN1CCN(CCCNc2ccc(Nc3c(C(=O)O)cnc4ccc(OC)cc34)cc2)CC1 | 3.48 µM (≈ 1.61 µg/mL) | 1.32 µM | 20.1% | 0.93 µM
28 | NNC(=O)c1cnc2ccc(C(F)(F)F)cc2c1Nc1ccc(NCCCN2CCOCC2)cc1 | 25.6 µM (≈ 12.5 µg/mL) | 47.2 µM | 7.94% | 19.9 µM
29 | O=C(O)c1cnc2ccc(F)cc2c1Nc1ccc(NCCCN2CCOCC2)cc1 | 29.5 µM (≈ 12.5 µg/mL) | 15 µM | 13.1% | 4.44 µM
30 | CCOC(=O)c1cnc2ccc(F)cc2c1Nc1ccc(OCCCN2CCN(CC)CC2)cc1 | 3.25 µM (≈ 1.56 µg/mL) | 23.6 µM | 21.6% | 11.8 µM
31 | CO[C@@H]1[C@@H](OC(N)=O)[C@@H](O)[C@H](Oc2ccc3c(O)c(NC(=O)c4ccc(O)c(CC=C(C)C)c4)c(=O)oc3c2C)OC1(C)C [NOVOBIOCIN] | > 200 µM | – | – | –
32 | CCN1CCN(CCCNc2ccc(Nc3c(C(=O)NN)cnc4ccc(OC)cc34)cc2)CC1 | 13.1 µM (≈ 6.25 µg/mL) | 3.26 µM | 2.56% | 2.55 µM
33 | O=C(O)c1cnc2ccc(C(F)(F)F)cc2c1Nc1ccc(NCCCN2CCOCC2)cc1 | 6.59 µM (≈ 3.13 µg/mL) | 7.89 µM | 19.1% | 3.77 µM
34 | CCOC(=O)c1cnc2ccccc2c1Nc1ccc(NCCCN2CCN(CC)CC2)cc1 | 6.77 µM (≈ 3.13 µg/mL) | 11.7 µM | 20.4% | 3.25 µM
35 | CCOC(=O)c1cnc2ccc(C(F)(F)F)cc2c1Nc1ccc(NCCCN2CCN(CC)CC2)cc1 | 1.47 µM (≈ 0.779 µg/mL) | 8.82 µM | 20.1% | 3.77 µM
36 | CCOC(=O)c1cnc2ccc(F)cc2c1Nc1ccc(NCCCN2CCOCC2)cc1 | 13.4 µM (≈ 6.09 µg/mL) | 11.3 µM | 19.6% | 4.61 µM
37 | CCOC(=O)c1cnc2ccccc2c1Nc1ccc(NCCCN2CCOCC2)cc1 | 14.4 µM (≈ 6.25 µg/mL) | 17.9 µM | 1.82% | 8.73 µM
38 | O=C(O)c1cnc2ccccc2c1Nc1ccc(NCCCN2CCOCC2)cc1 | 7.69 µM (≈ 3.13 µg/mL) | 11.3 µM | 0.55% | 5.56 µM
39 | CCN1CCN(CCCOc2ccc(Nc3c(C(=O)NN)cnc4ccccc34)cc2)CC1 | 13.9 µM (≈ 6.25 µg/mL) | 28.4 µM | 18.2% | 16.7 µM
40 | COc1ccc2ncc(C(=O)NN)c(Nc3ccc(OCCCN4CCOCC4)cc3)c2c1 | 55.4 µM (≈ 25 µg/mL) | 10.6 µM | 6.26% | 10.4 µM
